Molecules are shown by their SMILES. Activity calls are given as the source filed them. No cut-off for these calls is given here.

The target in data set [1] is Histone-lysine N-methyltransferase EZH2 (Homo sapiens) (UniProt Q15910). Description: Inhibition of EZH2 in human PDX LX92 cells assessed as decrease in H3K27me3 level after 7 days by Westernblot analysis. Type of data set: cell-based. The following applies: time 7.0 day. In outline: (§1)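 Ex vivo LX92 cultures (dissociated PDX cells in DMEM:F12 plus EGM-2 growth factors, 5,000 cells/well) given EZH2 inhibitor daily at 1 µM final, DMSO vehicle. Day 7 lysates probed by Western blot for EZH1, EZH2, H3K27me2 and H3K27me3.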
Chain of Histone-lysine N-methyltransferase EZH2 (Homo sapiens) (Q15910 whole entry, looked up): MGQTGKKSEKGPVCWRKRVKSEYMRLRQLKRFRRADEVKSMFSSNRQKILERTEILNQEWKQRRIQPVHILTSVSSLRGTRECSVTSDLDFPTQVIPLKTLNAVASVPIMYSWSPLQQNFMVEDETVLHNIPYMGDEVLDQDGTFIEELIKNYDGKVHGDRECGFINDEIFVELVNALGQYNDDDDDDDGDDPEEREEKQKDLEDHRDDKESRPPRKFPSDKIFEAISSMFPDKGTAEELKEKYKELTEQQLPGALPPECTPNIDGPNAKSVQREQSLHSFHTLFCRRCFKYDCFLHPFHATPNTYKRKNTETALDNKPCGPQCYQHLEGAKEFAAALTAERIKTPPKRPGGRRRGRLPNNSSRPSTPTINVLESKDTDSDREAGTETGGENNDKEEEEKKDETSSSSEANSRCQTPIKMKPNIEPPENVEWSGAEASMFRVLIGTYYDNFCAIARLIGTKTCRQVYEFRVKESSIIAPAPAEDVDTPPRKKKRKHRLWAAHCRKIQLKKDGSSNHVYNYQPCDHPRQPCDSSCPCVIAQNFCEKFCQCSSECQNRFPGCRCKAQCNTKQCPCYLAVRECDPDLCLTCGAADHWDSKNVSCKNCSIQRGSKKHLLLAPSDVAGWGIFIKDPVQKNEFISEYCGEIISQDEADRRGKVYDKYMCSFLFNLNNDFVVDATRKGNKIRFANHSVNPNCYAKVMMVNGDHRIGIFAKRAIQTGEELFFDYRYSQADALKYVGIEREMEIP

In data set [2] the test system is PDX LX92. Description: Antiproliferative activity against human PDX LX92 cells assessed as resazurin conversion measured upto 7 days by alamar blue based assay. The data set is classed as functional, cell-based. The conditions noted are these: time <= 7.0 day. In outline:
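LX92 PDX dissociated, filtered through 70 µm mesh, washed, red cells lysed; ~1×10^6 viable cells cultured in DMEM:F12 with EGM-2 growth factors. About 72 h after dissociation, seeded 5,000 cells/well; compound added daily at 1 µM final, DMSO vehicle. Viability read by resazurin conversion over time for 7 days; 2-way ANOVA with Dunnett adjustment.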
A general note: Resazurin is reduced to fluorescent resorufin, in cell work by metabolically active cells.

Data set [3] deals with Histone-lysine N-methyltransferase EZH2 (Homo sapiens) (UniProt Q15910). Description: Inhibition of EZH2 in human PDX LX92 cells assessed as decrease in H3K27me2 level after 7 days by Westernblot analysis. Type of data set: cell-based. The conditions noted are these: time 7.0 day. In outline: as §1
In data set [4] the test system is PDX LX92. Description: Antitumor activity against human PDX LX92 cells xenografted in athymic nude mouse assessed as reduction of EZH1 level at 100 mg/kg, bid measured upto 42 days by Westernblot analysis. The data set is classed as functional, organism-based. The following applies: time <= 42.0 day. A digest of the protocol: (§2)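 Mice implanted subcutaneously in the right hind flank with 5×10^6 viable cells in 1:1 HBSS:matrigel; randomized at ~150 mm3 tumor volume. Drug formulated in 0.5% NaCMC with 0.1% Tween-80 in water, dosed BID (10AM/4PM), Mon-Fri. Tumors harvested 2 h after final dose for Western blot.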
(A xenograft is tissue or cells of one species grown in another, often human tumour cells in immunodeficient mice.)

A short description of data set [5]: Toxicity in athymic nude mouse xenografted with human PDX LX92 cells assessed as tolerability at 100 mg/kg, qd measured upto 42 days. The following applies: in vivo, 1008 h, time < 42 day. Type of data set: organism-based. A digest of the protocol:
(§3)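 Subcutaneous right-flank xenograft of 5×10^6 viable cells in 1:1 HBSS:matrigel; mice randomized at ~150 mm3. Vehicle 0.5% NaCMC with 0.1% Tween-80 in water; dosing Mon-Fri. Tumor volumes and body weights measured twice weekly.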

Data set [6] has as its system PDX LX92. Nature of the data set: Antitumor activity against human PDX LX92 cells xenografted in athymic nude mouse assessed as reduction of EZH2 level at 100 mg/kg, bid measured upto 42 days by Westernblot analysis. The conditions noted are these: time <= 42.0 day. The data set is classed as functional, organism-based. A digest of the protocol:
as §2

Data set [7] deals with PDX LX92. Nature of the data set: Antitumor activity against human PDX LX92 cells xenografted in athymic nude mouse assessed as reduction of H3K27me2 level at 100 mg/kg, bid measured upto 42 days by Westernblot analysis. Type of data set: functional, organism-based. The following applies: time <= 42.0 day. A digest of the protocol:
as §2

Data set [8] is described as follows: Toxicity in athymic nude mouse xenografted with human PDX LX92 cells assessed as tolerability at 100 mg/kg, bid measured upto 42 days. Type of data set: organism-based. The conditions noted are these: in vivo, 1008 h, time < 42 day. A digest of the protocol: as §3
Data set [9] concerns PDX LX92. Nature of the data set: Antitumor activity against human PDX LX92 cells xenografted in athymic nude mouse assessed as reduction of H3K27me3 level at 100 mg/kg, bid measured upto 42 days by Westernblot analysis. The data set is classed as functional, organism-based. The conditions noted are these: time <= 42.0 day. In outline:
as §2

Consider `Cc1cc(C)c(CNC(=O)c2cc(-c3ccc(CN4CCOCC4)cc3)cc3c2cnn3C2CCCC2)c(=O)[nH]1`, for which the inhibition result in data set [1] and in data set [3] was “Active” throughout. In data set [2], the result was Active.
Take `CCN(c1cc(-c2ccc(CN3CCOCC3)cc2)cc(C(=O)NCc2c(C)cc(C)[nH]c2=O)c1C)C1CCOCC1` [TAZEMETOSTAT]: the result in [4], in [6], in [7] and in data set [9] was Active. The Activity result in data set [5] and in data set [8] was “Non-Toxic” throughout.
As to `CCCc1cc(C)[nH]c(=O)c1CNC(=O)c1cc(-c2ccc(N3CCN(C(C)C)CC3)nc2)cc2c1cnn2C(C)C`, the inhibition result in data set [1] was “Active”. Besides, the outcome in data set [2] was Active.
As to `CCCc1cc(C)[nH]c(=O)c1CNC(=O)c1cc(-c2ccnc(N3CCN(C)CC3)c2)cc2c1cnn2C(C)C`, in data set [1], the inhibition entry is “Active”. The outcome in data set [2] was Active.

Source of the values: ChEMBL document CHEMBL5712073, “DNA methylation in small cell lung cancer defines distinct disease subtypes and correlates with high expression of EZH2” (Oncogene, 2015).
